Measured values taken from ChEMBL document CHEMBL1156395, “Cytotoxic polyacetylenic alcohols from the marine sponge Petrosia species” (2001).
In brackets after ≈: the same amount, converted by molar mass.

Key:
[1] = test system: A549; test: Cytotoxicity against human A549 cells; format: functional; settings: read-out: ED50 (the source's name)
[2] = test system: Nucleic Acid; test: Inhibition of SV40 DNA replication at 20 uM; format: nucleic-acid assay; settings: Betapolyomavirus macacae
Summary of the method: (§1)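 Cell-free SV40 origin (pUC) plasmid replication in 40 mM creatine phosphate-di-Tris pH 7.7 with creatine kinase, 7 mM MgCl2, 0.5 mM DTT, 4 mM ATP, 200 µM UTP/GTP/CTP, 100 µM dATP/dGTP/dCTP, 25 µM [3H]dTTP, 0.6 µg SV40 T-Ag and replication proteins. Incubation 90 min at 37 °C; acid-insoluble radioactivity counted. Products checked with [α-32P]dATP on agarose gel.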

[3] = test system: SK-MEL-2; test: Cytotoxicity against human SK-MEL-2 cells; format: functional; settings: read-out: ED50 (the source's name)
[4] = test system: HCT-15; test: Cytotoxicity against human HCT15 cells; format: functional; settings: read-out: ED50 (the source's name)
[5] = test system: XF498; test: Cytotoxicity against human XF498 cells; format: functional; settings: read-out: ED50 (the source's name)
[6] = test system: Nucleic Acid; test: Inhibition of SV40 DNA replication at 40 uM; format: nucleic-acid assay; settings: Betapolyomavirus macacae; summary of the method: as §1
[7] = test system: SK-OV-3; test: Cytotoxicity against human SKOV3 cells; format: functional; settings: read-out: ED50 (the source's name)

inhibition [2] [%]	inhibition [6] [%]	SMILES	EC50 [1] [µg/mL]	EC50 [3] [µg/mL]	EC50 [4] [µg/mL]	EC50 [5] [µg/mL]	EC50 [7] [µg/mL]
8	55	C#C/C=C\CCCCCCCCCCCCCCC(O)/C=C/CCC/C=C\CCCCC#C[C@H](O)C#CCCCCCC/C=C/[C@H](O)C#C (stereo not given in full)	4 (≈ 5.96 µM)	0.5 (≈ 0.745 µM)	1.4 (≈ 2.09 µM)	3.5 (≈ 5.22 µM)	1.2 (≈ 1.79 µM)
8	55	C#C/C=C\CCCCCCCCCCCCC/C=C/C(O)CCCC/C=C\CCCCC#C[C@H](O)C#CCCCCCC/C=C/[C@H](O)C#C (stereo not given in full)	4 (≈ 5.96 µM)	0.5 (≈ 0.745 µM)	1.4 (≈ 2.09 µM)	3.5 (≈ 5.22 µM)	1.2 (≈ 1.79 µM)
16	48	C#CCCCCCCCCCCCCCCCCC/C=C\CCCC/C=C\CCCCC#C[C@@H](O)C#CCCCCCCCC[C@@H](O)C#C [PETROTETRAYNDIOL F]	3.7 (≈ 5.5 µM)	1.1 (≈ 1.63 µM)	3.4 (≈ 5.05 µM)	4.3 (≈ 6.39 µM)	3.8 (≈ 5.65 µM)
21	38	C#C/C=C\CCCCCCCCCCCCCCCC/C=C\CCCC/C=C\CCCCC#C[C@@H](O)C#CCCCCCC/C=C/[C@H](O)C#C	5.2 (≈ 7.61 µM)	1.6 (≈ 2.34 µM)	3.9 (≈ 5.71 µM)	5.8 (≈ 8.49 µM)	5.1 (≈ 7.47 µM)
9	36	C#C/C=C\CCCCCCCCCCCCCC/C=C\CCCCC(O)/C=C/CCCC#C[C@H](O)C#CCCCCCC/C=C/[C@H](O)C#C (stereo not given in full)	10 (≈ 14.9 µM)	1.3 (≈ 1.94 µM)	4 (≈ 5.96 µM)	4.7 (≈ 7 µM)	1.8 (≈ 2.68 µM)
